Source: PubChem BioAssay
Furin inhibitor = human furin inhibitors, primary screen, biochemical, fluorescence intensity. P09958. purified furin, fluorogenic substrate cleavage. inhibition, % at 20 µM or 30 µM. hit rate 0.061% among 220,000. AID 463115, 2010; in the data active = inhibition above about 25%
Target sequence (P09958 108-714 limits assumed): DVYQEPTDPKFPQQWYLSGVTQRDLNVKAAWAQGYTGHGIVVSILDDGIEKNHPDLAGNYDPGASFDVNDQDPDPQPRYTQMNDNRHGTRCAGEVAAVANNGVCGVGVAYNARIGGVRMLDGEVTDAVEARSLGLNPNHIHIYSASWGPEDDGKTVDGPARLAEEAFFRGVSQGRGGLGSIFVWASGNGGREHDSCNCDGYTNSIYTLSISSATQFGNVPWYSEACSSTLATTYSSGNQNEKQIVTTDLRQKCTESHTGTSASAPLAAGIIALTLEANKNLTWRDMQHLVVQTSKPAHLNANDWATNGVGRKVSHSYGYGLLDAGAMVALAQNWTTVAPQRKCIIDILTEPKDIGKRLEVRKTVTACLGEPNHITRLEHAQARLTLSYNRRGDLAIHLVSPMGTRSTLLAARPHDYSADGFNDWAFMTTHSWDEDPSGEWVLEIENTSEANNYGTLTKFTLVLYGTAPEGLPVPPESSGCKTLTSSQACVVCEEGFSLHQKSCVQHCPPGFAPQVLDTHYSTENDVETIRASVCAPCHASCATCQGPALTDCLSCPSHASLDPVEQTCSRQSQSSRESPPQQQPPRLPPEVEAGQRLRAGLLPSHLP
FXIa inh = human FXIa protease inhibitors, primary screen, biochemical, 1536-well; Coagulation factor XI (Homo sapiens), P03951; purified FXIa, Boc-Glu-Ala-Arg-AMC fluorogenic substrate; inhibition, % at 5 µM; hit rate 0.14% among 220,000;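 active = inhibition of at least 40%; inactive = inhibition below 40%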;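 also: fluorescence of freed AMC excited at 355 nm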
thrombin 1536 = human alpha-thrombin inhibitors, primary screen, counter-screen for coagulation protease inhibitor project, biochemical, 1536-well, fluorogenic AMC substrate; Prothrombin (Homo sapiens), P00734; Boc-VPR-AMC fluorogenic substrate cleavage; inhibition, % at 5 µM; hit rate 0.26% among 220,000; AID 1046, 2008;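 active = inhibition at or above 40%; inactive = inhibition below 40%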
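System – human alpha-thrombin protein · Reagent – Boc-VPR-AMC substrate, 15 µM final · Compound – 5 µM single dose in 0.2% DMSO · Schedule – reaction at room temperature · Technique – AMC fluorescence at 355 nm excitation and 460 nm emission · Read-out basis – % inhibition relative to enzyme controls and enzyme-free blanks · Control set – no-compound enzyme wells and no-enzyme blanks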
FXIIa inh 1536 = human FXIIa protease inhibitors, primary screen, biochemical, 1536-well | Coagulation factor XII (Homo sapiens), P00748 | purified FXIIa, Boc-QGR-AMC fluorogenic substrate, 2 h | inhibition, % at 5 µM | hit rate 0.3% among 220,000 | AID 800, 2007; in the data active = inhibition above about 40%
KLK5 inh = human KLK5 protease inhibitors, primary screen, biochemical, 1536-well; inhibition, % at 5 µM; recombinant hK5, fluorogenic AMC substrate cleavage; hit rate 0.59% among 210,000; Kallikrein-5 (Homo sapiens), Q9Y337;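 active = inhibition of 40% or more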
Large screens that a line does not name were inactive; ! = a repeat was not active. Sampled rows, rich in hits. Any-hit rate of the full collection: about 1.1%.

CCCc1cc(=O)[nH]c(SCC(=O)c2[nH]c(C)c(C(=O)OCC)c2C)n1	none
C/C(=N\NC(=O)c1cccc(N/N=C(\C)c2ccncc2)c1)c1ccncc1	none
COc1ccccc1N=Cc1nc(-c2ccccc2)oc1OC(C)=O	FXIa inh 43.5
COc1ccc(Cn2nnc3c(=O)[nH]c(C(=O)NCCc4ccc(F)cc4)nc32)cc1OC	none
CC1(C)C(=O)Nc2ccccc2N1C(=O)COC(=O)c1cc([N+](=O)[O-])ccc1N	KLK5 inh 48
S=C(Nc1ccccc1Oc1ccccc1)Nc1cccc(Cl)c1Cl	none
O=C(c1cc(=O)[nH]c2ccccc12)N1CCN(c2ccccc2)CC1	none
COc1cc(NC(=S)NCCC(c2ccccc2)c2ccccc2)cc(OC)c1	none
COC(=O)c1ccccc1NC(=O)C1CC(=O)N(c2ccc(F)cc2)C1 (stereo not given)	thrombin 1536 50.3, KLK5 inh 88.5
COc1ccc(C2=NO[C@@H]3C(=O)N(c4ccc(C)cc4C)C(=O)[C@H]23)cc1OC	none
CNC(=O)C(=O)N/N=C/c1ccc(Br)cc1	none
Cc1ccc(F)cc1NC(=O)c1c(-c2ccccc2)noc1C	none
COc1ccc(CC(=O)N2CCC(Nc3nc4ccccc4n3Cc3ccc(F)cc3)CC2)cc1	KLK5 inh 60
Cc1nonc1OC(C)CNCCNc1ccc([N+](=O)[O-])cc1 (stereo not given)	FXIIa inh 1536 43
O=C(CSc1nc(O)c(C2CCCCC2)c(=O)[nH]1)NCC1CCCO1 (stereo not given)	none
O=C(CNCc1ccccn1)Nc1cc(C(F)(F)F)ccc1N1CCOCC1	FXIIa inh 1536 41.3
Cn1nc(C(F)(F)F)c2cc(C(=O)NC3CC3)sc21	none
Cc1ccc(C(=O)c2cc3c(cc2N)OCCO3)cc1	none
CCCOCC(O)CCc1n[nH]c(=S)n1-c1ccccc1 (stereo not given)	none
O=C(NCc1ccccc1)c1nc(-c2cccs2)no1	thrombin 1536 44.5
CCC(Sc1ncccc1C(=O)O)C(=O)N1CCOCC1 (stereo not given)	none
CCOC(=O)C(C)n1cnc2sc3c(c2c1=O)CCC3 (stereo not given)	KLK5 inh 40.5
S=C(NCCN1CCOCC1)Nc1ccc(Cl)cc1	KLK5 inh 47
COC(=O)c1ccc(NC(=O)COc2ccc(S(=O)(=O)NC(C)C)cc2)cc1	KLK5 inh 52
Cc1c(-c2cccc(Cl)c2)nc2ccccc2c1C(=O)OCC(=O)Nc1ccc2c(c1)OCO2	none
COc1ccc(-c2cn(-c3ccc(C)cc3C)c(=O)[nH]2)cc1OC	KLK5 inh 49
CCC(C)NC(=O)CN(c1cc(Cl)cc(Cl)c1)S(C)(=O)=O (stereo not given)	none
Cc1nn2c3ccccc3nc2n(Cc2ccccc2)c1=O	Furin inhibitor 26 (no result: FXIa inh, thrombin 1536, FXIIa inh 1536, KLK5 inh)
CCC(=O)Nc1ccc(/C(C)=N/NC(=O)c2c(-c3ccccc3Cl)noc2C)cc1	none
COC(=O)c1scc(C)c1NC(=O)Cc1ccccc1	KLK5 inh 70
CCN(CC)S(=O)(=O)c1ccc2c(c1)nc(CCC(=O)OCC(=O)Nc1cc(Cl)cc(Cl)c1)n2C	none
COC(=O)c1ccccc1NC(=O)C1CC(=O)N(c2ccc(C)c(C)c2)C1 (stereo not given)	none
Cc1cccc(C)c1OCC(O)CN (stereo not given)	KLK5 inh 52
Fc1ccc(SCCc2ccccn2)cc1	FXIIa inh 1536 40.4!
O=C(c1ccccc1)N1CCN(S(=O)(=O)c2ccccc2)CC1	none
O=C(NCC1CCCO1)C(c1cccnc1)N(C(=O)Cc1cccs1)c1ccccc1 (stereo not given)	KLK5 inh 40.6
O=C(/C=C/c1cccc(O)c1)c1ccc(N2CCOCC2)cc1	none
NC(=O)COc1c(-c2ccccc2)oc2ccccc2c1=O	KLK5 inh 46.4
Cn1c(Cl)nc2c1c(=O)n(Cc1cccc(Br)c1)c(=O)n2C	thrombin 1536 104
COC(=O)C1=C(C)NC2=C(C(=O)CCC2)C1c1ccc(-c2ccsc2C(=O)OC)o1 (stereo not given)	none
COc1cc(C(=O)Nc2ccc3c(c2)OCCO3)ccc1OC(C)C	KLK5 inh 63
Cc1n[nH]c(C)c1CCC(=O)N/N=C/c1cccs1	FXIIa inh 1536 48, KLK5 inh 69
O=C(/C=C/c1cccc(Cl)c1)NCc1ccncc1	KLK5 inh 47.2
Cn1ccnc1SCC(=O)Nc1nc2c(F)c(F)c(F)cc2s1	none
CC1CC(O)(Cc2ccccc2)C(C)CN1C (stereo not given)	none
COc1ccc(CC(=O)Nc2ccccc2N2CCCCC2)cc1OC	KLK5 inh 112
CN(C)C1C(=O)c2ccccc2C1=O	none
CC(=O)NS(=O)(=O)c1ccc(NC(=S)NC(=O)c2ccco2)cc1	FXIIa inh 1536 43
Cc1ccc2c(c1)NC(=O)C(CC(=O)NCCCN1CCCCC1C)O2 (stereo not given)	KLK5 inh 47
C/C(=N\NC(=O)c1cccc(N/N=C(\C)c2ccccc2)c1)c1ccccc1	FXIIa inh 1536 63
CC1=Nc2ccc(C)cc2/C1=C/c1c(N)n2c(S(=O)(=O)C(C)C)nsc2nc1=O	none
CCOC(=O)c1cnn(-c2nc(SC)nc3sc4c(c23)CCCC4)c1N	none
CCOC(=O)c1c(N)nn(C(=O)C(C)C)c1-c1ccc(OC)cc1	none
Cc1cccc(N(C(=O)CNC(=O)c2ccco2)C(C(=O)NCC2CCCO2)c2ccccc2)c1 (stereo not given)	none
COc1ccc(OC)c(CNc2ccc([N+](=O)[O-])cc2C)c1	FXIIa inh 1536 100.2
Cc1ccsc1/C=N\NC(=O)CCc1c(C)n[nH]c1C	none
O=C(c1ccc(N2CCCCC2)c([N+](=O)[O-])c1)N(c1ccccn1)c1ccccn1	thrombin 1536 42.6
CC1Cc2ccccc2N1C(=O)C1CCCCN1S(=O)(=O)c1ccccc1 (stereo not given)	KLK5 inh 41.3
Cc1c(NC(=S)/C=C2\N(C)c3ccccc3C2(C)C)c(=O)n(-c2ccccc2)n1C	KLK5 inh 67
Cn1cccc1C(=O)Nc1nc(-c2ccccn2)cs1	FXIa inh 47
COc1cccc(NC(=S)NCCC(c2ccccc2)c2ccccc2)c1	thrombin 1536 41.3
O=C1OC(Nc2ncccn2)c2ccccc21 (stereo not given)	FXIIa inh 1536 106, KLK5 inh 42
O=C(O)c1cccc(N2CCCC2=O)c1	none
Cc1cc(=O)[nH]c(SCC(=O)NCC2CCCO2)n1 (stereo not given)	thrombin 1536 41.7
C=CCn1c(SCc2c(C)noc2C)nc2cc(C(=O)O)ccc2c1=O	thrombin 1536 46
CSc1nc2cc3c(cc2n1C(=O)c1ccc(C)cc1)OCCO3	FXIa inh 67.4, thrombin 1536 87.7
COC(=O)c1c(NC(=O)c2c(C)noc2C)sc2c1CCCCCC2	none
